In ChEMBL document CHEMBL1141882, “Synthesis and biological testing of purine derivatives as potential ATP-competitive kinase inhibitors” (J Med Chem, 2005):

Assays:
[1] = target: Ca2+/calmodulin-dependent protein kinase II (CaM kinase II) (Rattus norvegicus) (UniProt P11275+P08413+P15791+P11730); experiment: Inhibition of rat Calcium/calmodulin-dependent protein kinase type II at 30 uM; assay type: protein assay
In short: (§1)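 Kinase activity assayed with ATP at 100 µM, deliberately higher than usual assay ATP levels because the inhibitors are assumed ATP-competitive. Results are reported as percent inhibition of each kinase.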

[2] = target: Tyrosine-protein kinase Lck (Homo sapiens) (UniProt P06239); experiment: Inhibition of human lymphocyte protein tyrosine kinase Lck at 30 uM; in short: as §1
Sequence of Tyrosine-protein kinase Lck (Homo sapiens) (P06239 2-509 limits assumed): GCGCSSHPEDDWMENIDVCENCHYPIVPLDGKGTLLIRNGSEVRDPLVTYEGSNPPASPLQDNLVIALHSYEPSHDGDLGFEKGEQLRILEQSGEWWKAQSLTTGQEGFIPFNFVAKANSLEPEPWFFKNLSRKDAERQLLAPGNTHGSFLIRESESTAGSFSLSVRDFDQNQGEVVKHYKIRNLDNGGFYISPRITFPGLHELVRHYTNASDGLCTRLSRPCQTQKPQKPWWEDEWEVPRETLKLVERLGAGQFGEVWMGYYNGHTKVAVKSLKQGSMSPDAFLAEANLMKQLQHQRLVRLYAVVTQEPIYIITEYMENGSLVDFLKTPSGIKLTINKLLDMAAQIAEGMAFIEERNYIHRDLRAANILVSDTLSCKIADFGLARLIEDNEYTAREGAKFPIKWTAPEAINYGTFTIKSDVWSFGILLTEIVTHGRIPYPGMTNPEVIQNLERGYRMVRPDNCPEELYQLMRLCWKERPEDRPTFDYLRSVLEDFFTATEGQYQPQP

[3] = target: Mitogen-activated protein kinase 1 (Homo sapiens) (UniProt P28482); experiment: Inhibition of human Mitogen-activated protein kinase 2 at 30 uM; in short: as §1
Target sequence in this assay (P28482 whole entry): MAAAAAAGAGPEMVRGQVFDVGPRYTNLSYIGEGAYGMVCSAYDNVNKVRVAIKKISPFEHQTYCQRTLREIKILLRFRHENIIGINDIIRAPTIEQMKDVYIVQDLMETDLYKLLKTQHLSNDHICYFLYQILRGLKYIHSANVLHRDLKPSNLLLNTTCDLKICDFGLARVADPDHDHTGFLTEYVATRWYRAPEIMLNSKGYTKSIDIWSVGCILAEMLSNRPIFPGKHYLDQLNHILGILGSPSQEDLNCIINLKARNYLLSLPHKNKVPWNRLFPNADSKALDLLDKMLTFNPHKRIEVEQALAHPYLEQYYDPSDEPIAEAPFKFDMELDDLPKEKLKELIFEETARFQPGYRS

[4] = target: Mitogen-activated protein kinase 10 (Rattus norvegicus) (UniProt P49187); experiment: Inhibition of rat c-Jun N-terminal kinase-3 at 30 uM; in short: as §1
[5] = target: Mitogen-activated protein kinase 9 (Homo sapiens) (UniProt P45984); experiment: Inhibition of human c-Jun N-terminal kinase-2 alpha-2 at 30 uM; in short: as §1
[6] = target: Protein kinase C alpha type (Homo sapiens) (UniProt P17252); experiment: Inhibition of human Protein kinase C alpha; parameters: concentration or dose not given beside the values; conditions: concentration not given here
[7] = target: Glycogen synthase kinase-3 beta (Homo sapiens) (UniProt P49841); experiment: Inhibition of human Glycogen synthase kinase-3 beta at 30 uM; in short: as §1
Sequence of Glycogen synthase kinase-3 beta (Homo sapiens) (P49841 whole entry, looked up): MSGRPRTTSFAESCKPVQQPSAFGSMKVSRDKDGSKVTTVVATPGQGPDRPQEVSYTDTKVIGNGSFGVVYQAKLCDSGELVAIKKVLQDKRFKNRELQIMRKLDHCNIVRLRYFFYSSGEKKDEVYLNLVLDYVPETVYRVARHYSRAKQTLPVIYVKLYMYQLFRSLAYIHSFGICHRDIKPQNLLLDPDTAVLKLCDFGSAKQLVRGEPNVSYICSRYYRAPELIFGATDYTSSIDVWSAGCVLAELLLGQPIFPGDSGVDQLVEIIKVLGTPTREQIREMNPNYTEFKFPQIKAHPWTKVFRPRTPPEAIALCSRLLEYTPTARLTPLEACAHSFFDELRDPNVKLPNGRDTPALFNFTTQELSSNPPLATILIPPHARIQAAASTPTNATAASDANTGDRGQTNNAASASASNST

[8] = target: Dual specificity mitogen-activated protein kinase kinase 1 (Homo sapiens) (UniProt Q02750); experiment: Inhibition of human Mitogen activated protein kinase kinase 1 (MEK1) at 30 uM; in short: as §1
[9] = target: Mitogen-activated protein kinase 1 (Homo sapiens) (UniProt P28482); experiment: Inhibition of human Mitogen-activated protein kinase 1 at 30 uM
[10] = target: Mitogen-activated protein kinase 14 (Homo sapiens) (UniProt Q16539); experiment: Inhibition of human stress-activated protein kinase-2 alpha (p38 MAP-kinase) at 30 uM; in short: as §1
Sequence of Mitogen-activated protein kinase 14 (Homo sapiens) (Q16539 whole entry): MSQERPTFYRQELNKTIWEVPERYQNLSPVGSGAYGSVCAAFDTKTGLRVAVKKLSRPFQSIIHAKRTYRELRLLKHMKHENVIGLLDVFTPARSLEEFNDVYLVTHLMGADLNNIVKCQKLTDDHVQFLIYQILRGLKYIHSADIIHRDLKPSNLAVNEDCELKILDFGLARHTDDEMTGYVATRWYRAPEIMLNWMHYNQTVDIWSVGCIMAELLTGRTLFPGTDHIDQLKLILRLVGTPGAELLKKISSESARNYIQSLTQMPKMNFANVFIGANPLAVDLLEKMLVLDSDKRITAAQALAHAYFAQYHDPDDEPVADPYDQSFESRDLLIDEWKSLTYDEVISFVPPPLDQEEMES

[11] = target: RAC-alpha serine/threonine-protein kinase (Homo sapiens) (UniProt P31749); experiment: Inhibition of human Protein kinase B alpha at 30 uM; in short: as §1
[12] = target: Mitogen-activated protein kinase 8 (Homo sapiens) (UniProt P45983); experiment: Inhibition of human c-Jun N-terminal kinase-1 alpha-1 at 30 uM; in short: as §1
Sequence of Mitogen-activated protein kinase 8 (Homo sapiens) (P45983 whole entry): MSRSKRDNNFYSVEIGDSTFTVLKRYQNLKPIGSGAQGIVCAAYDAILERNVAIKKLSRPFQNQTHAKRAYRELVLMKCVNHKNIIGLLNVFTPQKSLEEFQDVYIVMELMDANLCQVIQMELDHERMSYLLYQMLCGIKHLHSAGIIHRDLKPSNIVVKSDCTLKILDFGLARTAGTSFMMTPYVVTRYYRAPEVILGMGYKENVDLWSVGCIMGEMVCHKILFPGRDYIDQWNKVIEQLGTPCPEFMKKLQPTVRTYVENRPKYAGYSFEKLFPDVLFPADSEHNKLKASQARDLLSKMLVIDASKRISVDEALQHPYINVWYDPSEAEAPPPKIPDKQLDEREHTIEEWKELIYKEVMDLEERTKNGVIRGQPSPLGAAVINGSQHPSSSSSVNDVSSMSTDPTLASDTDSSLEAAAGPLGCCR

[13] = target: RAF proto-oncogene serine/threonine-protein kinase (Homo sapiens) (UniProt P04049); experiment: Inhibition of human RAF proto-oncogene serine/threonine-protein kinase at 30 uM; in short: as §1
Sequence of RAF proto-oncogene serine/threonine-protein kinase (Homo sapiens) (P04049 whole entry): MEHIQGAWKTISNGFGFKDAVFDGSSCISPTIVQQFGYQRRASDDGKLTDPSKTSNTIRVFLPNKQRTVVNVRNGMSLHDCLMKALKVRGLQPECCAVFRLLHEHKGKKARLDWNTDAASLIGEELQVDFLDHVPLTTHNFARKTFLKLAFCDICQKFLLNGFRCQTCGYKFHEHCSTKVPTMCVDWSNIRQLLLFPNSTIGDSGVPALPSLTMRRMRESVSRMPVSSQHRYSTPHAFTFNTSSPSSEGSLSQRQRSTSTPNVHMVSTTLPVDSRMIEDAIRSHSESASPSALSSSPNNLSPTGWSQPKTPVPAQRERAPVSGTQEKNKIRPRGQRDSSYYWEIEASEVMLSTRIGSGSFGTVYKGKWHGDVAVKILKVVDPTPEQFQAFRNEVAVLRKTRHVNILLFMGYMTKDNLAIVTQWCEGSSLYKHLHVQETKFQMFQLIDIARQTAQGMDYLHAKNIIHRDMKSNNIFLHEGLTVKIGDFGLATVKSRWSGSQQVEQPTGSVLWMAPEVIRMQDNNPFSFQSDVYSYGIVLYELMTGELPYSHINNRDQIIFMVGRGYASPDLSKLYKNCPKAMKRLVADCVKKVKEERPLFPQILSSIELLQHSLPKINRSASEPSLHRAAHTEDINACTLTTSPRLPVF

[14] = target: cAMP-dependent protein kinase (PKA) (Homo sapiens) (UniProt P22694+P17612+P22612); experiment: Inhibition of human cAMP-dependent protein kinase (PKA); assay type: protein assay; parameters: concentration or dose not given beside the values; conditions: concentration not given here
[15] = target: Rho-associated protein kinase 2 (Homo sapiens) (UniProt O75116); experiment: Inhibition of human Rho-dependent protein kinase-II at 30 uM
Sequence of Rho-associated protein kinase 2 (Homo sapiens) (O75116 whole entry, looked up): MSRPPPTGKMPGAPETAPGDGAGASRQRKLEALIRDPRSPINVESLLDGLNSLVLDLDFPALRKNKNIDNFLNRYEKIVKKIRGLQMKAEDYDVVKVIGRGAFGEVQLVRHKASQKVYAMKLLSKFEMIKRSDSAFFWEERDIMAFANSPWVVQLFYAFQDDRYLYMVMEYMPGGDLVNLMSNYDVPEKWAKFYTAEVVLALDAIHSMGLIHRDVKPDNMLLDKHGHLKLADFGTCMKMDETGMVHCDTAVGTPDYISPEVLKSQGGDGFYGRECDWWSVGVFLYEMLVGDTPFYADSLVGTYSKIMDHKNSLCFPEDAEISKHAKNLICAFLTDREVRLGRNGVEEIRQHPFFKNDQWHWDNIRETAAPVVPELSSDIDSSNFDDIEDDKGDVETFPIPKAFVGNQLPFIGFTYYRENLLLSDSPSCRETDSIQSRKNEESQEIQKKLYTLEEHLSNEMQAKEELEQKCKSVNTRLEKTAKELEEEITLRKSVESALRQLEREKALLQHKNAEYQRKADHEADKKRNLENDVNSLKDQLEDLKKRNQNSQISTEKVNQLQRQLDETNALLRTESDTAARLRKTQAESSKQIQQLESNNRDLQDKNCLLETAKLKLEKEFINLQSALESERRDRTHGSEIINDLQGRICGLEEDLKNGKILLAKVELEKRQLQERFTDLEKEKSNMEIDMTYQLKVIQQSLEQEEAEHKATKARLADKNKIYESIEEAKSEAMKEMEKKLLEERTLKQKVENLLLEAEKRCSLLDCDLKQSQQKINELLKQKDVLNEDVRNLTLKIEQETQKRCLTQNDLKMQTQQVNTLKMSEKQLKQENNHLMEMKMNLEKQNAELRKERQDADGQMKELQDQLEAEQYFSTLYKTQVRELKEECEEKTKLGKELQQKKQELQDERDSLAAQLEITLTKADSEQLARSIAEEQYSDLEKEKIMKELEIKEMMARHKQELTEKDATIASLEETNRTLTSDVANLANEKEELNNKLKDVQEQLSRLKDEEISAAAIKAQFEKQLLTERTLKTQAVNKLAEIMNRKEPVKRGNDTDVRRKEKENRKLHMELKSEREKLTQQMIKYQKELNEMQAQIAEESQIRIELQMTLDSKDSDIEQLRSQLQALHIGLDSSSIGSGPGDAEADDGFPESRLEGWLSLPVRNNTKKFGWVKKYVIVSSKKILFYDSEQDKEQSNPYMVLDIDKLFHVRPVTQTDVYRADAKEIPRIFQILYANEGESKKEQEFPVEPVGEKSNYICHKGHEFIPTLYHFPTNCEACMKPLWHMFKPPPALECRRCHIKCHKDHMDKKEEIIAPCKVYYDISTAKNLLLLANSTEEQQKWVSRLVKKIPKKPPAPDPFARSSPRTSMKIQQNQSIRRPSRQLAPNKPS

| SMILES | inhibition [1] | inhibition [2] | inhibition [3] | inhibition [4] | inhibition [5] | inhibition [6] | inhibition [7] | inhibition [8] | inhibition [9] | inhibition [10] | inhibition [11] | inhibition [12] | inhibition [13] | inhibition [14] | inhibition [15] |
| --- | --- | --- | --- | --- | --- | --- | --- | --- | --- | --- | --- | --- | --- | --- | --- |
| c1ccc(Nc2ncnc3[nH]cnc23)cc1 | 0% | 39% | 33% | 11% | 0% | 6% | 13% | 19% | 22% | 34% | 14% | 0% | 19% | 32% | 48% |
| Cn1cnc2c(SCc3ccccc3)ncnc21 | 0% | 6% | 0% | 5% | 7% | 13% | 10% | 6% |  | 22% | 4% | 1% | 12% | 0% | 1% |
| Cn1cnc2c(-c3ccccc3)ncnc21 | 8% | 21% | 9% | 14% | 11% | 14% | 11% | 9% |  | 16% | 15% | 9% | 12% | 7% | 8% |
| COc1ncnc2ncn(Cc3ccc(F)cc3)c12 | 2% | 0% | 3% | 30% | 0% | 7% | 5% | 3% |  | 8% | 0% | 0% | 9% | 7% | 1% |
| Fc1ccc(Cc2[nH]cnc3ncnc2-3)cc1 | 8% | 0% | 0% | 0% | 0% | 0% | 2% | 0% |  | 1% | 3% | 0% | 0% | 0% | 2% |
| Fc1ccc(-[n+]2c[nH]c3ncncc32)cc1 | 0% | 9% | 0% | 4% | 0% | 2% | 0% | 0% |  | 0% | 0% | 1% | 0% | 0% | 2% |
| c1ccc(Oc2ncnc3[nH]cnc23)cc1 | 0% | 11% | 6% | 0% | 1% | 8% | 0% | 1% |  | 12% | 0% | 1% | 3% | 11% | 16% |
| c1ccc(Sc2ncnc3[nH]cnc23)cc1 | 0% | 5% | 13% | 0% | 0% | 3% | 1% | 0% |  | 54% | 0% | 0% | 6% | 8% | 33% |
| Fc1ccc(C[n+]2c[nH]c3ncncc32)cc1 | 5% | 13% | 4% | 12% | 0% | 15% | 10% | 0% |  | 5% | 8% | 0% | 7% | 0% | 4% |
| Cn1c(-c2ccc(S(C)(=O)=O)cc2)nc2c(Sc3ccccc3)ncnc21 | 8% | 16% | 3% | 7% | 8% | 18% | 0% | 4% |  | 36% | 14% | 1% | 10% | 11% | 5% |
| c1ccc(Cn2cnc3c(Sc4ccccc4)ncnc32)cc1 | 3% | 0% | 0% | 0% | 0% | 0% | 1% | 6% |  | 64% | 1% | 0% | 0% | 0% | 1% |
| Fc1ccc(Nc2[nH]cnc3ncnc2-3)cc1 | 2% | 42% | 48% | 10% | 0% | 17% | 0% | 34% |  | 30% | 18% | 13% | 24% | 40% | 52% |
| Cn1cnc2c(-c3ccc(F)cc3)ncnc21 | 12% | 5% | 0% | 14% | 3% | 8% | 3% | 1% |  | 16% | 0% | 5% | 9% | 0% | 10% |
| Clc1ncnc2ncn(Cc3ccccc3)c12 | 0% | 0% | 1% | 11% | 1% | 12% | 9% | 0% |  | 7% | 0% | 0% | 12% | 0% | 6% |
| Cn1cnc2c(Nc3ccc(F)cc3)ncnc21 | 8% | 9% | 57% | 19% | 6% | 11% | 14% | 8% |  | 13% | 0% | 5% | 27% | 0% | 7% |
| Cn1c(Br)nc2c(Sc3ccccc3)ncnc21 | 0% | 23% | 0% | 0% | 0% | 5% | 19% | 0% |  | 23% | 1% | 0% | 0% | 0% | 0% |
| c1ccc(CSc2ncnc3[nH]cnc23)cc1 | 0% | 22% | 12% | 7% | 0% | 11% | 35% | 7% |  | 50% | 4% | 1% | 53% | 13% | 28% |
| Fc1ccc(Cn2cnc3c(Sc4ccccc4)ncnc32)cc1 | 0% | 12% | 0% | 0% | 0% | 0% | 0% | 1% |  | 67% | 13% | 0% | 0% | 0% | 2% |
| c1ccc(-[n+]2c[nH]c3ncncc32)cc1 | 0% | 2% | 0% | 3% | 0% | 4% | 4% | 0% |  | 0% | 0% | 0% | 0% | 0% | 0% |
| c1ccc(Cc2[nH]cnc3ncnc2-3)cc1 | 2% | 0% | 3% | 30% | 0% | 7% | 5% | 3% |  | 8% | 0% | 0% | 9% | 7% | 1% |
